Assay outcomes from PubChem BioAssay.
CSC inhib: cancer stem cell inhibition; inhibition, % at 7.5 µM; 300,000 compounds, 1.1% hits; AID 2717; cancer stem cell-like cells viability, luminescence; in the data active = inhibition above about 75%; inconclusive = no clear call, values can overlap the other calls; tested in HMLE shEcad cells
L major viab: Leishmania major promastigote growth inhibition; Leishmania major promastigotes, resazurin fluorescence viability; inhibition, % at 10 µM; 200,000 compounds, 9% hits; AID 1063; in the data active = inhibition above about 50%;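 also: promastigotes grown with compound for 44 hours at 28 °C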
SKKanGAS inh: inhibitors of SKKanGAS S. pyogenes growth in kanamycin (SK-promoter or general growth effect) | BacTiter-Glo, 6 h | inhibition, % at 7.5 µM | 300,000 compounds, 1.3% hits;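 active = mean replicate score, as percent of positive control median, at least 50; inconclusive = mean below 50 but one replicate at or above 50; inactive = mean and every replicate below 50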;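 also: strain carries kanamycin resistance gene driven by streptokinase promoter and grows in 40 µg/ml kanamycin; loss of luminescence reflects streptokinase promoter inhibition or plain growth inhibition; 0% = median of DMSO wells and 100% = positive control at its reference dose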
Beta cell apopt: beta cell apoptosis inhibition | INS-1E cytokine-induced death, ATP luminescence, 48 h; percent of positive-control rescue, neutral wells zero | protection from apoptosis, % (no concentration beside the values) | 300,000 compounds, 0.8% hits;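 active = Every replicate reaches about 75%, or at least half do and their mean reaches it too, limit read from the data; inconclusive = At least half of replicates reach the limit but their mean does not; inactive = Under half of replicates reach the limit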;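 also: 0% = cytokine-treated negative control wells and 100% = positive control rescue; higher means more ATP so stronger rescue from cytokine killing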
T cruzi repl: T. cruzi replication inhibition. inhibition, % (concentration not given with the values). 300,000 compounds, 1.4% hits. T. cruzi beta-gal in NIH3T3, luminescence, 90 h;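 active = mean inhibition across valid replicates above about 55%, limit read from the data; inconclusive = mean below that limit but half or more replicates reach it; inactive = mean below it, under half of replicates reach it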;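 also: signal also drops with host cell toxicity which is not excluded here; 0% = plate median of DMSO wells and 100% = zero luminescence signal; higher percent means less beta-gal luminescence so fewer parasites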
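Test system: β-gal T. cruzi (Tulahuen C4) inside NIH/3T3 cells / Quantity: 5,000 cells/well / Measured by: luminescence from GalScreen with 0.05% NP40, read after 60 min / Medium: DMEM plus 2% FBS / Measure: parasite load inhibition, % / Reagent: Tulahuen C4 trypomastigotes, 5000/well / Schedule: co-culture of at least 90 h after 3 h attachment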
Mdm2-MdmX inh: human Mdm2/MdmX binding inhibition; O15151+Q00987; SaOS-2 split-luciferase Mdm2/MdmX complementation, luminescence; inhibition, % at 8 µM; 330,000 compounds, 3% hits;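 active = inhibition of at least 50% at 8 µM in the primary screen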
Mdm2 MdmX conf: human Mdm2/MdmX binding inhibition, confirmed; shares compounds with Mdm2-MdmX inh; luminescent assay; inhibition, % at 8 µM; 10,000 compounds, 55% hits; AID 489028; in the data active = inhibition above about 40%
FLuc counter: full-length luciferase inhibition in Mdm2/MdmX counter-screen | shares compounds with Mdm2-MdmX inh | SaOS-2 full-length luciferase counterscreen, luminescence | inhibition, % at 8 µM | 6,200 compounds, 77% hits | AID 504607;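 active = mean inhibition at 8 µM reaching about 37%, which flags the compound as non-specific, limit read from the data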;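 also: p53-null SaOS-2 cells with luciferase driven by a doxycycline-inducible promoter; compound on cells about two nights before reading with doxycycline added after day one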
Numbers without * were called inactive; ? = inconclusive; / = no result shown. Sampled rows, rich in hits. Any-hit rate of the full collection: about 9.4%.

SMILES	CSC inhib	L major viab	SKKanGAS inh	Beta cell apopt	T cruzi repl	Mdm2-MdmX inh	Mdm2 MdmX conf	FLuc counter
Cc1nn(C(C)C)c(C)c1CN1CCC(C(=O)Nc2cccc(-c3cccc(F)c3)c2)CC1	30	/	-6	5	55*	78*	52*	62*
O=C(COc1coc(CN2CCc3ccccc3C2)cc1=O)Nc1ccccc1F	-2	/	-3	/	12	3	/	/
CCOC(=O)C1(Cc2ccccc2)CCCN(CCO)C1 (centres undefined)	-22	-8	-6	-13	1	9	/	/
CCCCCCSc1cccc(-c2nc3ccc(C)cn3c2NC2CCCCC2)c1	60	/	34	1	14	25	/	/
C=CCn1c(SCC(=O)NC2CC2)nnc1C1CC1	-5	/	-1	-3	-7	18	/	/
Cc1cc(C)nc(/N=C(\N)Nc2ccc(-c3ccccc3)cc2)n1	55	98*	1	40	7	52*	22	/
COc1ccc(N(CC(=O)Nc2ccc3c(c2)OCO3)S(=O)(=O)c2ccccc2)cc1OC	1	/	4	1	-18	24	/	/
CCOC(=O)c1c(C)[nH]c(C)c1S(=O)(=O)NCc1cc(C)ccc1C	-8	/	-3	-7	2	16	/	/
Nc1ncc(-c2ccccc2)c(-c2ccc(O)cc2O)n1	2	/	-5	-13	-7	61*	31	/
c1ccc(CNc2nc(N3CCN(Cc4ccccc4)CC3)nc3ccccc23)cc1	98*	/	8	23	24	81*	25	/
CCN(Cc1ccccc1)S(=O)(=O)c1ccc(C(=O)N(CCCN(C)C)c2nc3cc(C)cc(C)c3s2)cc1	102*	/	34	/	45	98*	55*	68*
CCC(=NCCc1c(C)[nH]c2ccc(C)cc12)C1=C(O)CC(c2ccccc2)CC1=O (centres undefined)	72	36	14	15	12	67*	61*	70*
O=C1CC(c2cccc(Br)c2)c2cc3c(cc2N1)CCC3 (centres undefined)	/	3	3	/	28	67*	42*	68*
COc1ccc(-c2c[n+]3c4n2CCCCC4=C(c2ccccc2)C3)cc1	/	100*	11	/	62*	67*	17	/
COc1cccc(CNC(=O)CN2C(=O)CSc3ccc(S(=O)(=O)N4CCOCC4)cc32)c1	-8	/	-3	-5	1	21	/	/
O=C(NCCc1ccc(Cl)cc1)C(=O)c1c[nH]c2ccccc12	-7	/	-7	2	2	9	/	/
N=c1ccn2c(n1)O[C@H]1[C@H](O)[C@@H](CO)O[C@H]12	30	/	?	1	17	61*	64*	46*
O=C(CSc1n[nH]c(Cc2ccccc2)n1)Nc1ccccc1Br	3	/	0	-14	9	4	/	/
CC(=O)Nc1cc(NC(C)=O)cc(C(=O)OCC(=O)c2ccc3c(c2)OCO3)c1	-5	/	0	/	-9	12	/	/
COc1cccc(N2CCN(c3nc(-c4ccccc4C)cc(=O)[nH]3)CC2)c1	/	/	8	/	-51	95*	76*	81*
CCN1CCN(Cc2ccc(NC(=O)c3cc(NC(=O)c4cncc(-c5ccc(C#N)cc5)c4)cc(OC)c3)cc2C(F)(F)F)CC1	31	/	17	87*	50	100*	20	/
CCOC(=O)C1=C(c2ccccc2)N=c2s/c(=C\c3cccc(O)c3)c(=O)n2C1c1cccs1 (centres undefined)	99*	89*	54*	20	22	78*	29	/
C[C@@H]1COC(=O)[C@H](NC(=O)OCC2c3ccccc3-c3ccccc32)C/C=C\C[C@@H](CC(=O)N[C@H](CO)Cc2ccccc2)C(=O)N1	/	/	/	18	/	6	/	/
CCOc1ccc(CCNC(=O)Cn2ncn3nc(-c4ccc(OC)cc4)cc3c2=O)cc1	4	/	-5	7	-9	28	/	/
Cc1ccc(/C=N/NC(=O)c2ccc3ccccc3c2)s1	50	/	-1	7	-24	56*	68*	73*
COc1ccccc1C(=O)N=c1sc2c(C)ccc(OC)c2n1C	8	/	-13	5	33	-68	/	/
COc1cccc(CC(CC(=O)O)C(=O)Nc2cc(C)ccc2C)c1 (centres undefined)	-3	/	-2	2	-7	-21	/	/
